Results taken from PMC4143594 (Clinical Drug Investigation, 2014).
Read-outs that look alike come from different tables or passages of the source.

Tests used:
[1] = 24-h euglycaemic clamp after a single SC dose; type: in vivo, healthy subjects (human)
[2] = type: in vivo, healthy subjects (human); conditions: for C max,IDeg,SD, mean estimate: serum, ELISA
Method in brief: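 Fasted healthy adults (n=20) in a randomised, open-label, complete crossover received single SC doses of 0.4 U/kg, 13–21 days apart. Dosing was by syringe into a lifted skinfold of anterior thigh, lower abdominal wall or outer deltoid, each followed by a 24-h euglycaemic clamp (4.5 mmol/L). Serum was sampled over 120 h and assayed by compound-specific sandwich ELISA (LLOQ 20 pmol/L).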

[3] = cited from earlier work
[4] = single SC dose 0.4 U/kg in abdomen, 20 evaluations
[5] = single SC dose 0.4 U/kg in deltoid, 20 evaluations
[6] = single SC dose 0.4 U/kg in thigh, 19 evaluations
[7] = single SC dose 0.4 U/kg, ANOVA of log-transformed AUC
[8] = single SC dose 0.4 U/kg, ANOVA of log-transformed values

Q: For insulin degludec, which “GIRmax,SD, mean estimate” value [1, 4] is on record?
A: 3.0 mg/(kg·min)

Q: What about the “GIRmax,SD, mean estimate” value [1, 5] of the same substance?
A: 3.0 mg/(kg·min)

Q: And the “GIRmax,SD, mean estimate” value [1, 6]?
A: 2.7 mg/(kg·min)

Q: And the “Maximum concentration (C max,IDeg,SD) higher in deltoid or abdomen than in thigh” value ([2]; single SC dose 0.4 U/kg)?
A: 23–27%

Q: And the “C max,IDeg,SD, mean estimate” value [2, 4]?
A: 2,388 pmol/L

Q: And the “C max,IDeg,SD, mean estimate” value [2, 5]?
A: 2,462 pmol/L

Q: What about the “C max,IDeg,SD, mean estimate” value [2, 6] of the same substance?
A: 1,938 pmol/L

Q: And the “AUCIDeg,0–120h,SD mean ratio [95 % CI], abdomen vs. deltoid” value [2, 7]?
A: 1.01 [0.96–1.06]

Q: What about the “AUCIDeg,0–120h,SD mean ratio [95 % CI], abdomen vs. thigh” value [2, 7] of the same substance?
A: 1.07 [1.03–1.11]

Q: And the “AUCIDeg,0–120h,SD mean ratio [95 % CI], deltoid vs. thigh” value [2, 7]?
A: 1.06 [1.01–1.10]

Q: What about the “C max,IDeg,SD mean ratio [95 % CI], abdomen vs. deltoid” value [2, 8] of the same substance?
A: 0.97 [0.84–1.12]

Q: What about the “C max,IDeg,SD mean ratio [95 % CI], abdomen vs. thigh” value [2, 8] of the same substance?
A: 1.23 [1.07–1.42]

Q: What about the “C max,IDeg,SD mean ratio [95 % CI], deltoid vs. thigh” value [2, 8] of the same substance?
A: 1.27 [1.08–1.49]

Q: And the “Time to reach steady state” value ([3]; once-daily injections)?
A: 2 to 3 days

Q: For insulin glargine, which “Half-life after SC administration” value [3] is on record?
A: 12 h

Q: Which “AUC higher following SC injection in abdomen or deltoid than in thigh” value [3] does the source give for insulin detemir here?
A: approximately 10%
